Reference: publication PMC7857643 (ACS chemical biology, 2016)
Numbering of substitutions follows the chain as printed. Several values for one entry are separate records, joined by “and”; a condition that tells them apart may be missing. Equal values may be shown once.

Key:
[1] = tested on: DU145 prostate cancer cells; assay: Cell viability / drug combination with etoposide in DU145 cells; format: cell-based, human
[2] = target: native endogenous avian TDP2 in DT40 whole cell extracts (Gallus gallus, UniProt F1NW29); assay: TDP2 assay with DT40 whole cell extracts; format: biochemical, chicken; details: Supporting Information Figure 1
Chain of native endogenous avian TDP2 in DT40 whole cell extracts (F1NW29 whole entry): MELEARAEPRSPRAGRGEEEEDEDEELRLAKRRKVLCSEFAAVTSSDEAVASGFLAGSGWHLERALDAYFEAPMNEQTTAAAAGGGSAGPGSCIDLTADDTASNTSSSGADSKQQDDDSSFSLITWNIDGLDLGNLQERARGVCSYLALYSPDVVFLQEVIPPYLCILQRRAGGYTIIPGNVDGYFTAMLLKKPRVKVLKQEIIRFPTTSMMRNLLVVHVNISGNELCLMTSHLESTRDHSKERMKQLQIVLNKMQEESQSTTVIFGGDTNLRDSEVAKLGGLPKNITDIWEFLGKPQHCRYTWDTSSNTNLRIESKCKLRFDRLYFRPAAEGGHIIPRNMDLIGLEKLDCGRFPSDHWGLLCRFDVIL

[3] = target: T1, mTDP2 8M (5M + E242G, S244A, R316G) (Mus musculus, UniProt Q9JJX7, E242G/I281T/K282R/P318T/Q278R/R316G/S244A/Y321C); assay: Recombinant TDP2 assay, mouse TDP2 8M mutant; format: biochemical; details: IC50 mTDP2 8M, mouse TDP2 with eight human mutations
T1 sequence (Q9JJX7 1-370 E242G/S244A/Q278R/I281T/K282R/R316G/P318T/Y321C): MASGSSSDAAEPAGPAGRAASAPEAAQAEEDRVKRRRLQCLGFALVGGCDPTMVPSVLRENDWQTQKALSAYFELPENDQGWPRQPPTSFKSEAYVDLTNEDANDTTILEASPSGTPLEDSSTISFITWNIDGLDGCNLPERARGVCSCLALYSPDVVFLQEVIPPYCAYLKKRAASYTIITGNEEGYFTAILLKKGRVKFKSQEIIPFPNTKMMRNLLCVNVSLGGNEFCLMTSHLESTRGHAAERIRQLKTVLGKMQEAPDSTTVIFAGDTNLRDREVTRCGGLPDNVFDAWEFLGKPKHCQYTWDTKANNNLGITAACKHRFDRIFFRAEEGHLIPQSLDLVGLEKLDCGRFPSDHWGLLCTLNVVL

TK6 TDP2 KO cells = assay: Drug combination with etoposide in TK6 TDP2 KO cells; format: cell-based, human
mTDP2 9M (8M + H323L) = target: T2, mTDP2 9M (8M + H323L) (Mus musculus, UniProt Q9JJX7, E242G/H323L/I281T/K282R/P318T/Q278R/R316G/S244A/Y321C); assay: biochemical
T2 sequence (Q9JJX7 1-370 E242G/S244A/Q278R/I281T/K282R/R316G/P318T/Y321C/H323L): T1 sequence (Q9JJX7 1-370 E242G/S244A/Q278R/I281T/K282R/R316G/P318T/Y321C) with H323L

DT40 hTDP2 cells = assay: Drug combination in TDP2 knockout DT40 cells complemented with human TDP2; format: cell-based, chicken
Procedure, shortened: (§1)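 DT40 cells (TDP2-knockout, with or without human TDP2 complementation) seeded at 200 cells/well and exposed continuously to the test compound plus etoposide (or camptothecin) across concentration ranges for 72 h, in triplicate. Viability read at 72 h by ATPlite luminescence after 5 min. Viability was the ATP level of treated cells over untreated cells × 100.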

[4] = target: T3, mTDP2 5M (Q278R, I281T, K282R, P318T, Y321C) (Mus musculus, UniProt Q9JJX7, I281T/K282R/P318T/Q278R/Y321C); assay: Recombinant TDP2 assay, mouse TDP2 5M mutant; format: biochemical
T3 sequence (Q9JJX7 1-370 Q278R/I281T/K282R/P318T/Y321C): T1 sequence (Q9JJX7 1-370 E242G/S244A/Q278R/I281T/K282R/R316G/P318T/Y321C) with G242E, A244S, G316R

zebrafish TDP2 (zTDP2) = assay: Recombinant TDP2 assay, zebrafish TDP2; format: biochemical, D. rerio; details: full-length zebrafish TDP2
recombinant human TDP2 = target: T4, recombinant human TDP2 (Homo sapiens, UniProt O95551); assay: Kinetics experiments; format: biochemical
T4 sequence (O95551 1-362): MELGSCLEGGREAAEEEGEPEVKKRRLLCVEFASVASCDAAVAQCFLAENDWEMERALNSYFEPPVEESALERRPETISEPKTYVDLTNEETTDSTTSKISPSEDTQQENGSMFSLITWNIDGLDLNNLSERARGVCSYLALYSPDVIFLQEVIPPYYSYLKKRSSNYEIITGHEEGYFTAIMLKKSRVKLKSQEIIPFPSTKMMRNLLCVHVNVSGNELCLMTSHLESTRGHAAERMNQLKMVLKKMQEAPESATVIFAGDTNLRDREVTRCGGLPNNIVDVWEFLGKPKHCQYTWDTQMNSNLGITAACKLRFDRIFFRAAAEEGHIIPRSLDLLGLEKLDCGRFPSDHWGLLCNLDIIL
Procedure, shortened: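 Recombinant TDP2 at 10 pM was incubated at RT with 5, 10, 20 or 800 nM unlabeled TY19 substrate, spiked with 1 nM 32P-labeled TY19, with 0, 30, 50 or 150 nM test compound. Time-course reactions were resolved on 16% denaturing PAGE. Initial velocities from linear fits went into a Lineweaver–Burk plot.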

[5] = tested on: DT40 avian lymphoblastoid cells; assay: Drug combination with etoposide in DT40 cells; format: cell-based, chicken
[6] = tested on: TK6 human lymphoblastoid cells (TK6 WT); assay: Drug combination with etoposide in TK6 cells; format: cell-based; details: increasing concentrations of ETP
Procedure, shortened: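 TK6 wild-type lymphoblastoid cells seeded at 10,000 cells/well and exposed continuously to the test compound combined with increasing etoposide concentrations for 72 h, in triplicate. ATPlite luminescence read at 72 h after 5 min incubation. Viability was expressed as a percentage of the ATP level in untreated cells.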

mTDP2 WT = target: T5, mTDP2 WT (Mus musculus, UniProt Q9JJX7); assay: Recombinant TDP2 assay, mouse TDP2 wild type; format: biochemical
T5 sequence (Q9JJX7 1-370): T1 sequence (Q9JJX7 1-370 E242G/S244A/Q278R/I281T/K282R/R316G/P318T/Y321C) with G242E, A244S, R278Q, T281I, R282K, G316R, T318P, C321Y

DT40 TDP2 KO cells = assay: Drug combination with etoposide in DT40 TDP2 KO cells; format: cell-based, chicken
Procedure, shortened: as §1

C. elegans TDP2 (cTDP2) = assay: Recombinant TDP2 assay, C. elegans TDP2; format: biochemical; details: full-length C. elegans TDP2
[7] = target: T6, human cellular TDP2 in HT29 whole cell extracts (Homo sapiens, UniProt O95551); assay: TDP2 assay with whole cell extracts from HT29 cells; format: biochemical; details: Supporting Information Figure 1
T6 sequence (O95551 1-362): T4 sequence (O95551 1-362)
Procedure, shortened: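 1 × 10^7 human cells were lysed 15 min on ice and spun at 12,000g for 10 min; protein was measured and extracts were stored at −80 °C. Extract at 10–20 μg/mL (30–40% cleavage) was incubated with 1 nM 32P-labeled 5′-phosphotyrosyl 18-mer DNA and test compound for 15 min at RT in pH 7.5 Tris/KCl/MgCl2 buffer. Products were run on 16% denaturing PAGE and quantified by densitometry.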

[8] = target: T7, recombinant human TDP2 (REC hTDP2) (Homo sapiens, UniProt O95551); assay: Recombinant TDP2 assay; format: biochemical
T7 sequence (O95551 1-362): T4 sequence (O95551 1-362)

SMILES: N#Cc1ccc2cc3c(=O)[nH]c(=O)nc-3n(-c3cccc(-c4nnn[nH]4)c3)c2c1 [Compound 1, 2,4-Dioxo-10-[3-(1H-tetrazol-5-yl)phenyl]pyrimido[4,5-b]-quinoline-8-carbonitrile]
- synergy with ETP [1]: synergistic effect
- combination effect with ETP ([1]; 5 μM ETP): supra-additive effect
- cells killed in combination with ETP ([1]; 1 in combination with 1 μM of ETP): over 90%
- cytotoxicity by itself ([1]; up to 50 μM, 72 h): not cytotoxic
- activity against native endogenous avian TDP2 in DT40 whole cell extracts [2]: active
- IC50 [3]: 710 nM and 580 nM
- synergy with ETP (TK6 TDP2 KO cells): synergy was not observed
- IC50 (mTDP2 9M (8M + H323L)): 29 ± 10 nM
- synergy with camptothecin (DT40 hTDP2 cells; ETP replaced by camptothecin, Supporting Information Figure 4): not observed
- synergy with ETP (DT40 hTDP2 cells; increasing concentrations of ETP): synergistic effect
- IC50 [4]: 1200 ± 100 nM
- resistance of zTDP2 to the drug (zebrafish TDP2 (zTDP2)): at least 3 orders of magnitude
- kcat (recombinant human TDP2; 30 nM of 1): 2.75 s⁻¹
- kcat (recombinant human TDP2; 50 nM of 1): 2.71 s⁻¹
- kcat (recombinant human TDP2; 150 nM of 1): 3.03 s⁻¹
- mode of inhibition of hTDP2 (recombinant human TDP2; Lineweaver double-reciprocal plot): competitive inhibitor
- synergy with ETP [5]: showed synergy
- combination effect with ETP [6]: supra-additive effect
- IC50 (mTDP2 WT): > 111000 nM
- synergy with ETP (DT40 TDP2 KO cells): synergy was greatly reduced
- resistance of cTDP2 to the drug (C. elegans TDP2 (cTDP2)): at least 3 orders of magnitude
- activity against human cellular TDP2 in HT29 whole cell extracts [7]: confirmed

SMILES: N#Cc1ccc2cc3c(=O)[nH]c(=O)nc-3n(-c3ccccc3)c2c1 [Compound 3, 2,4-Dioxo-10-phenyl-pyrimido[4,5-b]quinoline-8-carbonitrile]
- synergy with ETP [1]: synergistic effect

SMILES: O=c1nc2n(-c3ccc(O)cc3)c3cc(Cl)ccc3cc-2c(=O)[nH]1 [Compound 4, 8-Chloro-10-(4-hydroxyphenyl)pyrimido[4,5-b]quinoline-2,4-dione]
- decrease of potency against hTDP2 ([8]; 4 relative to 2 (cyano replaced by chloro)): 27 fold

SMILES: O=c1nc2n(-c3ccccc3)c3ccccc3cc-2c(=O)[nH]1 [Compound 5, 10-Phenylpyrimido[4,5-b]quinoline-2,4(3H,10H)-dione]
- additional loss of potency against hTDP2 ([8]; 5 relative to 4 (chloro removed)): 18 fold

SMILES: COc1cc([C@@H]2c3cc4c(cc3[C@@H](O[C@@H]3O[C@@H]5CO[C@@H](C)O[C@H]5[C@H](O)[C@H]3O)[C@H]3COC(=O)[C@H]23)OCO4)cc(OC)c1O [ETP, etoposide, reference compound]
- cells killed by ETP by itself ([1]; 1 μM ETP alone): around 50%
